Measurements pooled from the literature.
Organism: Leishmania donovani
Observed: parasite growth

| Structure (SMILES) | method | cell line | tested at | time | setting | endpoint | result |
| --- | --- | --- | --- | --- | --- | --- | --- |
| c1ccc(CN2CCN(c3nc(-c4ccccn4)nc4ccccc34)CC2)cc1 | imaging | THP-1 |  |  | intracellular, amastigote | IC50 | 2600 nM |
| C[C@@H]1[C@H](O)[C@@H](C)/C=C/C=C/C=C/C=C/C=C/C=C/C=C/[C@H](O[C@@H]2O[C@H](C)[C@@H](O)[C@H](N)[C@@H]2O)C[C@@H]2O[C@](O)(C[C@@H](O)C[C@@H](O)[C@H](O)CC[C@@H](O)C[C@@H](O)CC(=O)O[C@H]1C)C[C@H](O)[C@H]2C(=O)O |  |  |  |  | promastigote | IC50 | 135 nM |
| c1ccc(-c2nc(N3CCCC3)c3ccccc3n2)nc1 |  | THP-1 |  |  | intracellular, amastigote | IC50 | 2500 nM |
| COc1cc(NC(C)CCCNC(=S)NCCCC(C)Nc2cc(OC)cc3cccnc23)c2ncccc2c1.Cl.Cl (stereo not drawn) | resazurin |  |  |  | promastigote | IC90 | 20 to 31 µg/mL |
| COc1ccccc1-c1n[nH]c2nc(NC3CCN(C(=O)Cc4ccc(OCCOCCN)cc4)CC3)ncc12 |  | THP-1 |  |  | intracellular, amastigote | EC50 | 26700 nM |
| C[C@@H]1[C@H](O)[C@@H](C)/C=C/C=C/C=C/C=C/C=C/C=C/C=C/[C@H](O[C@@H]2O[C@H](C)[C@@H](O)[C@H](N)[C@@H]2O)C[C@@H]2O[C@](O)(C[C@@H](O)C[C@@H](O)[C@H](O)CC[C@@H](O)C[C@@H](O)CC(=O)O[C@H]1C)C[C@H](O)[C@H]2C(=O)O | MTT |  |  | 48 h | amastigote | IC90 | 1800 nM |
| COc1ccccc1-c1n[nH]c2nc(N[C@H]3CC[C@H](NS(=O)(=O)CCCOCCOCCN)CC3)ncc12 |  |  |  |  | amastigote | EC50 | 4210 nM |
| CCCCCCCC/C=C\CCCCCCCCCCCCOP(=O)([O-])OCC[N+](C)(C)C | resazurin |  | 25 µM | 72 h | promastigote | inhibition | 106% |
| N=C(N)c1ccc(OCCCCCOc2ccc(C(=N)N)cc2)cc1 | resazurin |  |  |  | promastigote | IC50 | 1 µg/mL |
| CCCCCCCCCCCCCCCCOP(=O)([O-])OCC[N+](C)(C)C | resazurin |  | 50 µM | 72 h | promastigote | inhibition | 100% |
| COc1ccccc1-c1n[nH]c2nc(NC3CCN(C(=O)Cc4ccc(OCCOCCNC(=O)OC(C)(C)C)cc4)CC3)ncc12 |  |  |  |  | amastigote | EC50 | 4200 nM |
| N=C(N)c1ccc(OCCCCCOc2ccc(C(=N)N)cc2)cc1 | resazurin |  |  | 72 h | promastigote | IC90 | 8.77 µg/mL |
